Most compounds without a hit are left out; they make up all but 1.9% or so of the library.
PglD DTNB = C. jejuni PglD acetyltransferase inhibitors, primary screen, biochemical, DTNB colorimetric, single point; UDP-N-acetylbacillosamine N-acetyltransferase PglD (Campylobacter jejuni); purified PglD enzyme, DTNB colorimetric CoA detection; inhibition, % at 12.5 µM; 0.098% of 360,000 active; in the data active means inhibition above about 16%, passing the limit was not always enough
RAD54 branch = inhibitors of human RAD54 branch migration, primary screen, biochemical, fluorescence, single point; RAD54 Holliday junction branch migration, FAM/BHQ fluorescence; inhibition, % at 10.4 µM; 0.14% of 360,000 active; AID 602329, 2012;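 active means mean normalized replicate activity at least 40 and at least half of replicates scoring 40 or more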;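 further: 0% = median of neutral control wells and 100% = median of positive control wells; inhibitors cause a drop in the FAM fluorescence signal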
Target sequence (Q92698 whole entry, looked up): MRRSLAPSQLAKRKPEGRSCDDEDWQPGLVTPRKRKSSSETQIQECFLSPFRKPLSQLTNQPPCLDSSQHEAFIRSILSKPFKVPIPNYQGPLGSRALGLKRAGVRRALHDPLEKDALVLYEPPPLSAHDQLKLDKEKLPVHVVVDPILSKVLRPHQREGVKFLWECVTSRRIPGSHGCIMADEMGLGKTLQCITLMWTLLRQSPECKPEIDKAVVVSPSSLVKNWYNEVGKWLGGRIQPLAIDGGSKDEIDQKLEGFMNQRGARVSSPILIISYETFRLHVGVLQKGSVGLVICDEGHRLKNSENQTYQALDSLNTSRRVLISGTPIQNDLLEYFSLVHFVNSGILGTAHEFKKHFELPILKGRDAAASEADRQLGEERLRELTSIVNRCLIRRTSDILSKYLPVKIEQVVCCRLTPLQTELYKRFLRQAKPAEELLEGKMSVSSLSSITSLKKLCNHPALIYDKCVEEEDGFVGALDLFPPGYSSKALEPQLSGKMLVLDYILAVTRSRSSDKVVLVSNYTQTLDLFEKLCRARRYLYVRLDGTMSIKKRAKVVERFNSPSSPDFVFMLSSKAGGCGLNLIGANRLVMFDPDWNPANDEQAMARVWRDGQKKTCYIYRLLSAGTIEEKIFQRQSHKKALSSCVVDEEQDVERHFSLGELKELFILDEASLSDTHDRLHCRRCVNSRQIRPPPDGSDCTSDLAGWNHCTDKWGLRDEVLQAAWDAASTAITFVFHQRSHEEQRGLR
RAD52 anneal inh = RAD52 DNA annealing inhibitors, primary screen, biochemical, FRET, single point, set 2. DNA repair protein RAD52 homolog (Homo sapiens), P43351. recombinant RAD52 DNA annealing, FRET fluorescence. inhibition, % at 18.7 µM. 0.46% of 360,000 active. AID 651710, 2012;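 active means every replicate showing at least 50% inhibition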
Ecoli rRNA inh = reduced GFP signal of wild-type E. coli, primary screen, bacterial rRNA inhibitor project, GFP/RFP fluorescence, OD600, single point. 1.6% of 350,000 active. E. coli WT GFP vs humanized-ribosome RFP mutants, 24 h; active compounds read low; DMSO median 0, no signal -100. GFP signal change (wild-type ribosome), % (test concentration not listed). AID 720706, 2013;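 active means significant combined selectivity score with lowered wild-type GFP, culture density cut under 30%, mutant RFP and density less affected; inactive means any of these conditions unmet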
Cneo AK release = Cryptococcus neoformans cell lysis inducers, primary screen, AK release luminescence, single concentration; C. neoformans lysis, adenylate kinase release luminescence, 4 h; normalised: neutral wells 0, clomiphene wells 100; 0.2% of 360,000 active; AID 651654, 2012; lysis activity, % at 15 µM;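 active means mean lysis activity across replicates of at least 80%, whatever share of replicates individually reach that level; inactive means mean lysis activity below 80%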
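Test system: log-phase Cryptococcus neoformans yeast cells; Quantity: yeast cell density of 5 × 10^6 cells/mL; Buffer or medium: YPD; Doses: single compound concentration per well; Timing: 4 h at 37 °C static, read 1 h later; Measured by: AK luminescence; Read-out basis: lysis from increased AK signal; Control set: Clomiphene as positive control.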
The depositor's hits bear a star.

Results for C[C@H](O)C#Cc1ccc2c(c1)O[C@H](CN(C)C(=O)C1CCCCC1)[C@@H](C)CN([C@@H](C)CO)S2(=O)=O ?
PglD DTNB: 4.4; RAD54 branch: -4.5; RAD52 anneal inh: -5.0; Ecoli rRNA inh: -0.5; Cneo AK release: 0.3

How did COc1ccc(S(=O)(=O)Nc2ccc3c(c2)[C@H]2C[C@H](CC(=O)N(C)C)O[C@@H](CO)[C@H]2O3)cc1 do in these assays?
PglD DTNB: 3.7; RAD54 branch: -2.0; RAD52 anneal inh: -10.4; Ecoli rRNA inh: 2.0; Cneo AK release: -6.9

How did COCC(=O)Nc1ccc2c(c1)OC[C@H](C)N(Cc1ccccc1OC)C[C@H](C)[C@@H](OC)CN(C)C2=O do in these assays?
RAD52 anneal inh: -5.4; Ecoli rRNA inh: 0.8

How did CC(C(=O)NC1C=CS(=O)(=O)C1)N1C(=O)/C(=C/c2cccc(Cl)c2)SC1=S (configuration not stated) do in these assays?
RAD52 anneal inh: -19.7; Ecoli rRNA inh: -28.1*

Results for CC1=C(C(=O)OC2CCCC2)C(c2coc3ccccc3c2=O)C2=C(CC(C)(C)CC2=O)N1 (configuration not stated) ?
PglD DTNB: 7.3; RAD54 branch: -4.5; RAD52 anneal inh: 10.3; Ecoli rRNA inh: -21.7*; Cneo AK release: -0.6

What do the screens show for `O=C(NCCCNC(=O)c1ccco1)c1ccc(Cl)cc1`?
PglD DTNB: -2.8; RAD54 branch: 24.4; RAD52 anneal inh: -0.8; Ecoli rRNA inh: 1.4; Cneo AK release: -4.7

What do the screens show for `O=C(/C=C/c1ccccc1[N+](=O)[O-])OCC(=O)c1ccccc1`?
RAD52 anneal inh: -7.8; Ecoli rRNA inh: -21.5*

What do the screens show for `COc1cc(-c2cc(-c3ccccc3)nc(SCC(=O)O)c2C#N)cc(OC)c1OC`?
PglD DTNB: -0.5; RAD54 branch: -4.7; RAD52 anneal inh: -17.6; Ecoli rRNA inh: -29.0*; Cneo AK release: 0.8

How did COc1cc2c(cc1OC)C(CSc1ccccc1C(=O)O)=NC(C)(C)C2 do in these assays?
RAD52 anneal inh: -46.0; Ecoli rRNA inh: -13.1

What do the screens show for `COc1cc2sc3cc(NCCCN4CCOCC4)ccc3c(=O)c2cc1OC`?
PglD DTNB: -1.7; RAD54 branch: 21.7; RAD52 anneal inh: 80.7*; Ecoli rRNA inh: -10.9; Cneo AK release: 1.1

How did COc1cc(NC(=O)COC(=O)/C=C/c2ccc(O)c(OC)c2)cc(OC)c1 do in these assays?
RAD52 anneal inh: -10.0; Ecoli rRNA inh: -28.9*

How did C[C@H](O)C#Cc1ccc([C@H]2[C@@H](CO)N3CCCCN(C(=O)c4ccc5c(c4)OCO5)C[C@H]23)cc1 do in these assays?
PglD DTNB: -2.1; RAD54 branch: 3.3; RAD52 anneal inh: -3.6; Ecoli rRNA inh: -3.6; Cneo AK release: 2.3

How did O=C(N/N=C/c1cccc(O)c1)c1ccc2c(c1)OCCO2 do in these assays?
PglD DTNB: -0.2; RAD54 branch: 3.7; RAD52 anneal inh: -9.7; Ecoli rRNA inh: -20.6*; Cneo AK release: -5.6

What do the screens show for `COc1ccc(S(=O)(=O)N2C[C@@H](O)COC[C@H]3O[C@@H](CC(=O)NCc4ccc(Cl)c(Cl)c4)CC[C@@H]32)cc1`?
PglD DTNB: -1.6; RAD54 branch: -10.8; RAD52 anneal inh: -11.3; Ecoli rRNA inh: -9.6; Cneo AK release: -0.6

What do the screens show for `CC(=O)Nc1cccc(-n2nnc(SCC(=O)c3ccccc3)n2)c1`?
RAD52 anneal inh: -18.5; Ecoli rRNA inh: -36.4*

What do the screens show for `Cc1nn(-c2ccc(F)cc2)c2nc(N)c(C#N)c(-c3ccc(O)c(O)c3)c12`?
PglD DTNB: -6.0; RAD54 branch: -5.6; RAD52 anneal inh: -27.6; Ecoli rRNA inh: -18.1*; Cneo AK release: 3.1

How did CCOC(=O)N1CCN(C(=O)CCN2C(=O)/C(=C\c3ccccc3OC)SC2=S)CC1 do in these assays?
PglD DTNB: 3.3; RAD54 branch: -17.4; Cneo AK release: 4.3

Results for COc1ccc(S(=O)(=O)N(C)C[C@H]2OCCCC[C@@H](C)Oc3ccc(NS(=O)(=O)c4ccc(Cl)cc4)cc3C(=O)N([C@H](C)CO)C[C@H]2C)cc1 ?
RAD52 anneal inh: 10.3; Ecoli rRNA inh: -2.3

Results for O=C(Nc1cccc([N+](=O)[O-])c1)Nc1cccc([N+](=O)[O-])c1 ?
RAD52 anneal inh: -2.1; Ecoli rRNA inh: -18.5*

How did O=C(O)/C=C/c1ccc(S(=O)(=O)Nc2ccc(OCc3ccccc3)cc2)cc1 do in these assays?
PglD DTNB: 2.9; RAD54 branch: 7.4; RAD52 anneal inh: -13.0; Ecoli rRNA inh: -24.0*; Cneo AK release: -0.3

How did C/C(=N\NC(=O)c1cc(C)nc2ccccc12)c1ccccn1 do in these assays?
PglD DTNB: 5.5; RAD54 branch: 3.4; RAD52 anneal inh: 1.3; Ecoli rRNA inh: -24.4*; Cneo AK release: 3.6

What do the screens show for `CNC[C@@H]1OCCCC[C@H](C)Oc2ccc(NC(=O)Nc3ccc(F)cc3)cc2C(=O)N([C@@H](C)CO)C[C@H]1C`?
PglD DTNB: 0.5; RAD54 branch: -10.6; RAD52 anneal inh: -123.0; Ecoli rRNA inh: 7.9; Cneo AK release: 101.3*

How did COc1cccc(S(=O)(=O)N2CC3(CN(C(=O)Nc4cccc(F)c4)[C@@H](CO)c4[nH]c5cc(OC)ccc5c43)C2)c1 do in these assays?
RAD52 anneal inh: -6.2; Ecoli rRNA inh: -3.5

Results for CN(C)C(=O)c1ccc(-c2ccc(C3[C@@H]4CN(S(=O)(=O)c5ccc(F)cc5)C[C@H]3N4)cc2)cc1 (some centres not stated) ?
RAD52 anneal inh: 4.7; Ecoli rRNA inh: -1.3

What do the screens show for `CCS(=O)(=O)NCC[C@@H]1CC[C@@H](NS(=O)(=O)c2cccc(F)c2)[C@@H](CO)O1`?
PglD DTNB: -0.3; RAD54 branch: -6.2; RAD52 anneal inh: -12.7; Ecoli rRNA inh: -1.2; Cneo AK release: 98.3*
